{"source": "ChEMBL document CHEMBL1142010", "about": "“Synthesis and in vitro antitrypanosomal activity of novel Nifurtimox analogues” (2005)", "type_in_all_cases": "functional", "key": {"[1]": {"tested_on": "Trypanosoma cruzi", "assay": "Percent of growth inhibition of Trypanosoma cruzi (Y strain) epimastigote forms at compound concentration of 10 mg/mL after incubation for 24 hr", "parameters": "inhibition: dose or concentration left out as unconfirmed"}, "[2]": {"tested_on": "Trypanosoma cruzi", "assay": "Percent of growth inhibition of Trypanosoma cruzi (Y strain) epimastigote forms at compound concentration of 1 mg/mL after incubation for 24 hr", "method_in_brief": "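Y-strain epimastigotes were grown at 28 °C in LIT medium with 10% heat-inactivated (56°, 30 min) fetal calf serum. Log-phase parasites, started at 2 × 10⁶/mL, were exposed to compound in DMSO (1% final). Growth and viability were read every 24 h by inverted microscopy, absorbance at 580 nm and Neubauer counts, in triplicate. Growth inhibition % is the mean of three experiments.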"}, "[3]": {"tested_on": "Trypanosoma cruzi", "assay": "Percent of growth inhibition of Trypanosoma cruzi (Y strain) epimastigote forms at compound concentration of 1 mg/mL after incubation for 72 hr", "parameters": "inhibition: dose or concentration left out as unconfirmed"}, "[4]": {"tested_on": "Trypanosoma cruzi", "assay": "Percent of growth inhibition of Trypanosoma cruzi (Y strain) epimastigote forms at compound concentration of 100 mg/mL after incubation for 24 hr", "parameters": "inhibition: dose or concentration left out as unconfirmed"}, "[5]": {"tested_on": "Trypanosoma cruzi", "assay": "Percent of growth inhibition of Trypanosoma cruzi (Y strain) epimastigote forms at compound concentration of 1 mg/mL after incubation for 48 hr", "parameters": "inhibition: dose or concentration left out as unconfirmed"}, "[6]": {"tested_on": "Trypanosoma cruzi", "assay": "Percent of growth inhibition of Trypanosoma cruzi (Y strain) epimastigote forms at compound concentration of 10 mg/mL after incubation for 98 hr", "parameters": "inhibition: dose or concentration left out as unconfirmed"}, "[7]": {"tested_on": "Trypanosoma cruzi", "assay": "Percent of growth inhibition of Trypanosoma cruzi (Y strain) epimastigote forms at compound concentration of 10 mg/mL after incubation for 48 hr", "parameters": "inhibition: dose or concentration left out as unconfirmed"}, "[8]": {"tested_on": "Trypanosoma cruzi", "assay": "Percent of growth inhibition of Trypanosoma cruzi (Y strain) epimastigote forms at compound concentration of 10 mg/mL after incubation for 72 hr", "parameters": "inhibition: dose or concentration left out as unconfirmed"}}}
{"smiles": "O=C(/C=C/c1cccs1)NCc1ccccc1", "values": [{"measurement": "inhibition", "setting": "[1]", "value": 17.4, "unit": "%"}, {"measurement": "inhibition at 1000 µg/mL", "setting": "[2]", "value": 17.4, "unit": "%"}, {"measurement": "inhibition", "setting": "[3]", "value": 10.7, "unit": "%"}, {"measurement": "inhibition", "setting": "[4]", "value": 39.1, "unit": "%"}, {"measurement": "inhibition", "setting": "[5]", "value": 15, "unit": "%"}, {"measurement": "inhibition", "setting": "[6]", "value": 13.2, "unit": "%"}, {"measurement": "inhibition", "setting": "[7]", "value": 22.5, "unit": "%"}, {"measurement": "inhibition", "setting": "[8]", "value": 19.6, "unit": "%"}]}
{"smiles": "O=C(/C=C/c1ccc([N+](=O)[O-])o1)Nc1nc2c(Cl)cccc2s1", "values": [{"measurement": "inhibition", "setting": "[1]", "value": 21.7, "unit": "%"}, {"measurement": "inhibition at 1000 µg/mL", "setting": "[2]", "value": 26.1, "unit": "%"}, {"measurement": "inhibition", "setting": "[3]", "value": 23.2, "unit": "%"}, {"measurement": "inhibition", "setting": "[4]", "value": 100, "unit": "%"}, {"measurement": "inhibition", "setting": "[5]", "value": 22.5, "unit": "%"}, {"measurement": "inhibition", "setting": "[6]", "value": 50, "unit": "%"}, {"measurement": "inhibition", "setting": "[7]", "value": 42.5, "unit": "%"}, {"measurement": "inhibition", "setting": "[8]", "value": 50, "unit": "%"}]}
{"smiles": "O=C(/C=C/c1ccc([N+](=O)[O-])o1)NCc1ccccc1", "values": [{"measurement": "inhibition", "setting": "[1]", "value": 100, "unit": "%"}, {"measurement": "inhibition at 1000 µg/mL", "setting": "[2]", "value": 47.8, "unit": "%"}, {"measurement": "inhibition", "setting": "[3]", "value": 71.4, "unit": "%"}, {"measurement": "inhibition", "setting": "[4]", "value": 100, "unit": "%"}, {"measurement": "inhibition", "setting": "[5]", "value": 65, "unit": "%"}, {"measurement": "inhibition", "setting": "[6]", "value": 100, "unit": "%"}, {"measurement": "inhibition", "setting": "[7]", "value": 100, "unit": "%"}, {"measurement": "inhibition", "setting": "[8]", "value": 100, "unit": "%"}]}
{"smiles": "CC(C)CNC(=O)/C=C/c1ccc([N+](=O)[O-])o1", "values": [{"measurement": "inhibition", "setting": "[1]", "value": 100, "unit": "%"}, {"measurement": "inhibition at 1000 µg/mL", "setting": "[2]", "value": 47.8, "unit": "%"}, {"measurement": "inhibition", "setting": "[3]", "value": 69.6, "unit": "%"}, {"measurement": "inhibition", "setting": "[4]", "value": 100, "unit": "%"}, {"measurement": "inhibition", "setting": "[5]", "value": 65, "unit": "%"}, {"measurement": "inhibition", "setting": "[6]", "value": 100, "unit": "%"}, {"measurement": "inhibition", "setting": "[7]", "value": 100, "unit": "%"}, {"measurement": "inhibition", "setting": "[8]", "value": 100, "unit": "%"}]}
{"smiles": "O=C(/C=C/c1ccc([N+](=O)[O-])o1)NCc1ccc2c(c1)OCO2", "values": [{"measurement": "inhibition", "setting": "[1]", "value": 100, "unit": "%"}, {"measurement": "inhibition at 1000 µg/mL", "setting": "[2]", "value": 52.2, "unit": "%"}, {"measurement": "inhibition", "setting": "[3]", "value": 71.4, "unit": "%"}, {"measurement": "inhibition", "setting": "[4]", "value": 100, "unit": "%"}, {"measurement": "inhibition", "setting": "[5]", "value": 67.5, "unit": "%"}, {"measurement": "inhibition", "setting": "[6]", "value": 100, "unit": "%"}, {"measurement": "inhibition", "setting": "[7]", "value": 100, "unit": "%"}, {"measurement": "inhibition", "setting": "[8]", "value": 100, "unit": "%"}]}
{"smiles": "O=C(/C=C/c1ccc([N+](=O)[O-])o1)NCc1ccc(Cl)cc1", "values": [{"measurement": "inhibition", "setting": "[1]", "value": 100, "unit": "%"}, {"measurement": "inhibition at 1000 µg/mL", "setting": "[2]", "value": 39.1, "unit": "%"}, {"measurement": "inhibition", "setting": "[3]", "value": 67.8, "unit": "%"}, {"measurement": "inhibition", "setting": "[4]", "value": 100, "unit": "%"}, {"measurement": "inhibition", "setting": "[5]", "value": 60, "unit": "%"}, {"measurement": "inhibition", "setting": "[7]", "value": 100, "unit": "%"}, {"measurement": "inhibition", "setting": "[8]", "value": 100, "unit": "%"}]}
{"smiles": "O=C(/C=C/c1ccc([N+](=O)[O-])s1)NCc1ccccc1", "values": [{"measurement": "inhibition", "setting": "[1]", "value": 30.4, "unit": "%"}, {"measurement": "inhibition at 1000 µg/mL", "setting": "[2]", "value": 26.1, "unit": "%"}, {"measurement": "inhibition", "setting": "[3]", "value": 25, "unit": "%"}, {"measurement": "inhibition", "setting": "[4]", "value": 100, "unit": "%"}, {"measurement": "inhibition", "setting": "[6]", "value": 55.9, "unit": "%"}, {"measurement": "inhibition", "setting": "[7]", "value": 47.5, "unit": "%"}, {"measurement": "inhibition", "setting": "[8]", "value": 53.6, "unit": "%"}]}
{"smiles": "O=C(/C=C/c1ccco1)NCc1ccccc1", "values": [{"measurement": "inhibition", "setting": "[1]", "value": 21.7, "unit": "%"}, {"measurement": "inhibition at 1000 µg/mL", "setting": "[2]", "value": 8.7, "unit": "%"}, {"measurement": "inhibition", "setting": "[3]", "value": 5.36, "unit": "%"}, {"measurement": "inhibition", "setting": "[4]", "value": 39.1, "unit": "%"}, {"measurement": "inhibition", "setting": "[5]", "value": 5, "unit": "%"}, {"measurement": "inhibition", "setting": "[6]", "value": 19.1, "unit": "%"}, {"measurement": "inhibition", "setting": "[7]", "value": 32.5, "unit": "%"}, {"measurement": "inhibition", "setting": "[8]", "value": 28.6, "unit": "%"}]}
{"smiles": "C[S+](C)[O-]", "note": "[DIMETHYL SULFOXIDE]", "values": [{"measurement": "inhibition", "setting": "[1]", "value": 0, "unit": "%"}, {"measurement": "inhibition at 1000 µg/mL", "setting": "[2]", "value": 0, "unit": "%"}, {"measurement": "inhibition", "setting": "[3]", "value": 0, "unit": "%"}, {"measurement": "inhibition", "setting": "[4]", "value": 0, "unit": "%"}, {"measurement": "inhibition", "setting": "[5]", "value": 0, "unit": "%"}, {"measurement": "inhibition", "setting": "[6]", "value": 0, "unit": "%"}, {"measurement": "inhibition", "setting": "[7]", "value": 0, "unit": "%"}, {"measurement": "inhibition", "setting": "[8]", "value": 0, "unit": "%"}]}
{"smiles": "CC1CS(=O)(=O)CCN1/N=C/c1ccc([N+](=O)[O-])o1", "note": "(stereo not drawn) [NIFURTIMOX]", "values": [{"measurement": "inhibition at 10000 µg/mL", "setting": "[1]", "value": 100, "unit": "%"}, {"measurement": "inhibition at 1000 µg/mL", "setting": "[2]", "value": 17.4, "unit": "%"}, {"measurement": "inhibition at 1000 µg/mL", "setting": "[3]", "value": 19.6, "unit": "%"}, {"measurement": "inhibition at 100000 µg/mL", "setting": "[4]", "value": 100, "unit": "%"}, {"measurement": "inhibition at 1000 µg/mL", "setting": "[5]", "value": 20, "unit": "%"}, {"measurement": "inhibition at 10000 µg/mL", "setting": "[6]", "value": 100, "unit": "%"}, {"measurement": "inhibition at 10000 µg/mL", "setting": "[7]", "value": 100, "unit": "%"}, {"measurement": "inhibition at 10000 µg/mL", "setting": "[8]", "value": 100, "unit": "%"}]}
